Results reported in ChEMBL document CHEMBL1136727, “Regioselective covalent modification of hemoglobin in search of antisickling agents” (J Med Chem, 2003).
Values joined by “and” are separate entries in the source; they are usually repeats but may differ in a detail not shown here. Equal entries are not always repeated.

What was measured:
[1] = molecular target: T1, Hemoglobin HbA (Homo sapiens) (UniProt P69905+P68871); experiment: Inhibition of sickle hemoglobin aggregation using standard saturation solubility (CSAT) assay; format: functional
T1 sequence (P68871 2-147 partner limits assumed): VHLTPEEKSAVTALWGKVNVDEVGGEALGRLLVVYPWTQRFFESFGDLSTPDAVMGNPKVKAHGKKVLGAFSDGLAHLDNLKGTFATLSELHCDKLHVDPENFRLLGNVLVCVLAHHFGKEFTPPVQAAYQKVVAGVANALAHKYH
T1 sequence (P69905 2-142 limits assumed): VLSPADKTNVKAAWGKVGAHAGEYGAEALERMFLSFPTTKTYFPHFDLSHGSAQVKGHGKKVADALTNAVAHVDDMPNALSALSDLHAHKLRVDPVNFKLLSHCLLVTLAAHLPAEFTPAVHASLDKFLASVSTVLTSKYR
Procedure, shortened: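 Saturation solubility (Csat) of deoxy HbS or inhibitor-modified HbS in 50 mM phosphate, pH 7.0. CO is removed by photodissociation under oxygen. HbSO2 at 35 g/dL is deoxygenated on ice with 0.9 M sodium dithionite solution, then centrifuged 1 h at 30 °C. Supernatant Hb is measured spectrophotometrically, and activity is expressed as the solubility increase over the unmodified HbS control.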

[2] = molecular target: T1, Hemoglobin HbA (Homo sapiens); experiment: Ratio of compound modified hemoglobin aggregation […]; format: functional
[3] = molecular target: T1, Hemoglobin HbA (Homo sapiens); experiment: Affinity towards oxygen by hemoglobin after modification by compound; format: functional
[4] = molecular target: Hemoglobin subunit alpha (Homo sapiens) (UniProt P69905); experiment: Percent modification of human hemoglobin alpha (100 uM) after 3h of incubation
Sequence of Hemoglobin subunit alpha (Homo sapiens) (P69905 whole entry): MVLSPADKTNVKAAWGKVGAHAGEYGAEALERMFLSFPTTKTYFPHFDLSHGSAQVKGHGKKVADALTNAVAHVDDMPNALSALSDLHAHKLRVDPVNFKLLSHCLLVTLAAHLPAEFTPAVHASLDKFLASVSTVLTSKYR
Procedure, shortened: (§1)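 HbA·CO at 100 μM final (tetramer) reacted with isothiocyanate at a 2:1 compound:Hb molar ratio in 50 mM ammonium acetate, pH 7.3, with 2% DMSO or buffer alone, for 3 h at 37 °C. An aliquot was diluted in acetonitrile/water with 0.2% formic acid and analysed by electrospray MS to give percent modified α- and β-subunit. Some compounds were run in triplicate.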

[5] = molecular target: Hemoglobin subunit beta (Homo sapiens) (UniProt P68871); experiment: Percent modification of human Hemoglobin beta (100 uM) after 3h of incubation; procedure, shortened: as §1
Sequence of Hemoglobin subunit beta (Homo sapiens) (P68871 2-147 limits assumed): as the sequence (P68871 2-147 partner limits assumed) above

[6] = molecular target: Hemoglobin subunit alpha (Homo sapiens) (UniProt P69905); experiment: Percent modification of human Hemoglobin alpha (100 uM) after 3h of incubation; procedure, shortened: as §1
[7] = molecular target: Hemoglobin subunit alpha (Homo sapiens) (UniProt P69905); experiment: Percent modification of alpha-subunit of human hemoglobin (100 uM) after 3h of incubation; procedure, shortened: as §1

Structure (SMILES)	Csat [1]	Csat/Co [2]	Co [3]	Modification [4]	Modification [5]	Modification [6]	Modification [7]
N#CSCCCCCO	18.8 g/dL	1.11	17 g/dL	–	–	–	–
N#CCCSC#N	17.4 g/dL and 17.8 g/dL and 17.7 g/dL	1.08 and 1.1 and 1.09	16.1 g/dL and 16.3 g/dL and 16.2 g/dL	10%	21%	–	–
CCN(CC)CCNC(=O)c1ccc(SC#N)cc1	–	–	–	36% and 42%	17% and 16% and 15%	40%	–
CCN(CC)CCCCSC#N	20.7 g/dL and 19.1 g/dL and 19.7 g/dL	1.3 (2×) and 1.27	15.9 g/dL and 15 g/dL and 15.1 g/dL	–	–	–	–
N#CSCCCN1CCCC1=O	–	–	–	0%	24%	–	–
N#CSc1ccc(O)cc1	–	–	–	–	8%	51%	–
CN(C)CCCCCSC#N	21.3 g/dL and 20.2 g/dL and 20.7 g/dL	1.34 and 1.35 and 1.37	15.9 g/dL and 15 g/dL and 15.1 g/dL	–	–	–	–
CCN(CC)CCCSC#N	19.9 g/dL and 19.6 g/dL and 19.7 g/dL	1.24 and 1.2 and 1.22	16.1 g/dL and 16.3 g/dL and 16.2 g/dL	0%	37%	–	–
CCN(CC)CCSC#N	21 g/dL and 19.8 g/dL and 20.1 g/dL	1.24 and 1.22 (2×)	17 g/dL and 16.2 g/dL and 16.5 g/dL	–	–	–	–
N#CSc1ccc(CC(=O)O)cc1	–	–	–	42%	13%	–	–
N#CSc1ccc(C(=O)O)c(O)c1	–	–	–	35%	3%	–	–
CN(C)CCCCSC#N	18.8 g dl-1 and 19.1 g dl-1 (2×)	1.23 and 1.22 and 1.27	15.3 g/dL and 15.6 g/dL and 15.1 g/dL	–	–	–	–
N#CSC1CCC(O)CC1 (stereo not given)	–	–	–	0%	18%	–	–
N#CSCCN1CCCCC1	20.9 g/dL and 20.1 g/dL and 20.5 g/dL	1.24 (2×) and 1.23	16.8 g/dL and 16.4 g/dL and 16.5 g/dL	–	–	–	–
N#CSCc1ccncc1	–	–	–	6%	58%	–	–
CN(C)c1ccc(SC#N)cc1	18.2 g/dL	1.07	17 g/dL	–	10%	48%	–
N#CSCCc1c[nH]c2ccccc12	–	–	–	7%	24%	–	–
CCN(CC)CCCCCSC#N	21.1 g dl-1 and 20.4 g dl-1 (2×)	1.33 and 1.36 and 1.35	15.9 g/dL and 15 g/dL and 15.1 g/dL	–	–	–	–
COC(CSC#N)OC	18.2 g/dL and 17.4 g/dL and 17.3 g/dL	1.07 (2×) and 1.04	17 g/dL and 16.2 g/dL and 16.5 g/dL	11%	33%	–	–
N#CSCCCn1ccnc1	20.6 g/dL and 18.6 g/dL and 19.6 g/dL	1.21 and 1.15 and 1.18	17 g/dL and 16.2 g/dL and 16.5 g/dL	7%	13%	–	–
N#CSc1ccc(CCO)cc1	18.7 g/dL	1.1	17 g/dL	72%	8% and 9% (2×)	66%	72%
